Assay results as given in ChEMBL document CHEMBL4014309, “Development of an Acrylate Derivative Targeting the NLRP3 Inflammasome for the Treatment of Inflammatory Bowel Disease” (J Med Chem, 2017).
The source made the active and inactive calls. The calls are words filed in the database; no cut-off is given here.

Assays:
[1] = target: NACHT, LRR and PYD domains-containing protein 3 (Homo sapiens) (UniProt Q96P20); test: Inhibition of NLRP3 in PMA-differentiated and LPS-primed human THP1 cells assessed as decrease in ATP-induced pyroptosis measured as LDH activity at 10 uM preincubated for 1 hr followed by ATP addition measured after 1 hr by colorimetric assay relative to control
Outline: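 THP-1 cells were PMA-differentiated and LPS-primed, then pretreated with vehicle or compound (10 µM, 1 h). Pyroptosis was triggered with ATP (5 mM). LDH in supernatant was measured colorimetrically 1 h after ATP and expressed as percent decrease versus vehicle, mean ± SEM of ≥3 experiments.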

Rattus norvegicus [2] = test: Anti-inflammatory activity in DNBS-induced Sprague-Dawley rat colitis model assessed as reduction in DNBS-induced increase in MPO levels in colon at 12.5 to 50 mg/kg/day, ig for 6 days simulatneously with 6 days of DNBS-challenge by ELISA; format: functional, organism-based
Outline: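 DNBS colitis (15 mg intrarectal in 50% ethanol) was treated by the intragastric route for 6 days from induction (1 mg/kg/day in 1% methylcellulose, or 12.5–50 mg/kg/day in olive oil). Colonic samples (30 mg) were taken adjacent and distal to the necrotic area, homogenized, and assayed for MPO by ELISA. Results are ng MPO per mg tissue, mean ± SEM, n = 10.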

Rattus norvegicus [3] = test: Antiinflammatory activity in DNBS-induced Sprague-Dawley rat colitis model assessed as DNBS-induced macroscopic damage score at 25 mg/kg/day, ig administered as suspension in olive oil for 6 days simulatneously with 6 days of DNBS-challenge (reference value: 8.6 +/- 0.6); format: functional
Rattus norvegicus [4] = test: Antiinflammatory activity in DNBS-induced Sprague-Dawley rat colitis model assessed as body weight recovery at 12.5 to 50 mg/kg/day, ig administered as suspension in olive oil for 6 days simulatneously with 6 days of DNBS-challenge measured daily during compound dosing; format: functional, organism-based
Outline: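 Colitis was induced with intrarectal DNBS (15 mg in 0.25 mL 50% ethanol). Intragastric treatment ran 6 days from the day of induction: 1 mg/kg/day in 1% methylcellulose, or 12.5–50 mg/kg/day in olive oil. Body weight change (g) was recorded at the end of treatment, mean ± SEM, n = 10.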

[5] = Stability of the compound in simulated gastric fluid at 1.56 mg as suspension in olive oil and pH 2 after 2 hrs by UHPLC-MS analysis
Outline: (§1)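 1.56 mg suspended in 100 µL olive oil, mixed with 100 µL SGF (pH 2, pepsin 3.2 mg/mL) for 2 h at 37 °C with shaking. Then 200 µL SIF (pH 7, pancreatin 2 mg/mL) was added for a further 2 h. Dedicated samples at 0, 30, 60 and 120 min were extracted with acetonitrile and analysed by UHPLC-MS. ≥3 repeats.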

Liver = test: Drug metabolism in Sprague-Dawley rat liver microsomes assessed as formation of 2-(2-chlorobenzyl)acrylic acid at 100 uM up to 2 hrs in absence of NADPH by UHPLC-MS analysis; format: ADME, microsome
Rattus norvegicus [6] = test: Antiinflammatory activity in DNBS-induced Sprague-Dawley rat colitis model assessed as DNBS-induced decrease in colonic length at 12.5 mg/kg/day, ig administered as suspension in olive oil for 6 days simulatneously with 6 days of DNBS-challenge (reference value: -34.4%); format: functional; set-up: scale not given: the % may be the effect or the level left
[7] = Stability of the compound in simulated intestinal fluid at 1.56 mg as suspension in olive oil and pH 7 after 2 hrs by UHPLC-MS analysis; outline: as §1
Mus musculus = species on record: Mus musculus; test: Inhibition of NF-kB signaling pathway in C57BL/6 mouse bone marrow derived macrophages assessed as reduction in LPS-induced IL-6 gene expression at 10 to 100 uM preincubated for 30 mins followed by LPS stimulation measured after 4 hrs by qRT-PCR analysis
Outline: (§2)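 C57BL/6 bone marrow macrophages, differentiated with 20% L-cell medium, were preincubated with compound for 30 min. They were then left untreated or given LPS (1 ng/mL, 4 h). Tnfa, Il6 and Il1b expression was measured by quantitative RT-PCR as 2^-ΔΔCt.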

Rattus norvegicus [8] = test: Anti-inflammatory activity in DNBS-induced Sprague-Dawley rat colitis model assessed as DNBS-induced TNFalpha levels in colon at 25 mg/kg/day, ig for 6 days simulatneously with 6 days of DNBS-challenge by ELISA (reference value: 5.9 +/- 0.6 pg/mg); format: functional
Rattus norvegicus [9] = test: Antiinflammatory activity in DNBS-induced Sprague-Dawley rat colitis model assessed as DNBS-induced macroscopic damage score at 12.5 mg/kg/day, ig administered as suspension in olive oil for 6 days simulatneously with 6 days of DNBS-challenge (reference value: 8.6 +/- 0.6); format: functional
[10] = target: NACHT, LRR and PYD domains-containing protein 3 (Homo sapiens) (UniProt Q96P20); test: Inhibition of recombinant human NLRP3 ATPase assessed as hydrolysis of ATP at 50 uM preincubated for 15 mins followed by addition of ATP measured after 40 mins by ADP-Glo assay
Outline: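 Human recombinant NLRP3 (0.105 µg) in 20 mM Tris-HCl pH 7.8, 133 mM NaCl, 20 mM MgCl2, 3 mM KCl, 0.56 mM EDTA, 0.5% DMSO. Compound (100 or 50 µM) was preincubated 15 min at 37 °C, then ATP (250 µM) was added for 40 min at 37 °C. ADP was read by ADP-Glo luminescence. Result is % inhibition vs vehicle; mean ± SEM, ≥3 experiments.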

Rattus norvegicus [11] = test: Anti-inflammatory activity in DNBS-induced Sprague-Dawley rat colitis model assessed as DNBS-induced TNFalpha levels in colon at 50 mg/kg/day, ig for 6 days simulatneously with 6 days of DNBS-challenge by ELISA (reference value: 5.9 +/- 0.6 pg/mg); format: functional
[12] = Glutathione reactivity assessed as adduct formation of the compound at pH 7.4 and 9
Rattus norvegicus [13] = test: Antiinflammatory activity in DNBS-induced Sprague-Dawley rat colitis model assessed as DNBS-induced decrease in colonic length at 25 mg/kg/day, ig administered as suspension in olive oil for 6 days simulatneously with 6 days of DNBS-challenge (reference value: -34.4%); format: functional; set-up: scale not given: the % may be the effect or the level left
[14] = Cytotoxicity against human THP1 cells assessed as reduction in cell viability after 72 hrs by MTT assay; format: cell-based; conditions: THP-1 cells, read-out: TC50
Outline: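 Human THP-1 cells were exposed to 0.1–100 µM for 72 h, and viability was read by MTT. TC50 is the concentration that cuts viability by 50%; percent viable cells at 100 µM is also reported. Mean ± SEM of ≥3 experiments.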

[15] = target: NACHT, LRR and PYD domains-containing protein 3 (Mus musculus) (UniProt Q8R4B8); test: Inhibition of NLRP3 in C57BL/6 mouse bone marrow derived macrophages assessed as reduction in LPS-induced IL-1beta gene expression at 10 to 100 uM preincubated for 30 mins followed by LPS stimulation measured after 4 hrs by qRT-PCR analysis; outline: as §2
Rattus norvegicus [16] = test: Anti-inflammatory activity in DNBS-induced Sprague-Dawley rat colitis model assessed as DNBS-induced IL-1beta levels in colon at 50 mg/kg/day, ig for 6 days simulatneously with 6 days of DNBS-challenge by ELISA (reference value: 22.3 +/- 2.9 ng/mg); format: functional

Sequence of NACHT, LRR and PYD domains-containing protein 3 (Homo sapiens) (Q96P20 whole entry, the tested form may be a part): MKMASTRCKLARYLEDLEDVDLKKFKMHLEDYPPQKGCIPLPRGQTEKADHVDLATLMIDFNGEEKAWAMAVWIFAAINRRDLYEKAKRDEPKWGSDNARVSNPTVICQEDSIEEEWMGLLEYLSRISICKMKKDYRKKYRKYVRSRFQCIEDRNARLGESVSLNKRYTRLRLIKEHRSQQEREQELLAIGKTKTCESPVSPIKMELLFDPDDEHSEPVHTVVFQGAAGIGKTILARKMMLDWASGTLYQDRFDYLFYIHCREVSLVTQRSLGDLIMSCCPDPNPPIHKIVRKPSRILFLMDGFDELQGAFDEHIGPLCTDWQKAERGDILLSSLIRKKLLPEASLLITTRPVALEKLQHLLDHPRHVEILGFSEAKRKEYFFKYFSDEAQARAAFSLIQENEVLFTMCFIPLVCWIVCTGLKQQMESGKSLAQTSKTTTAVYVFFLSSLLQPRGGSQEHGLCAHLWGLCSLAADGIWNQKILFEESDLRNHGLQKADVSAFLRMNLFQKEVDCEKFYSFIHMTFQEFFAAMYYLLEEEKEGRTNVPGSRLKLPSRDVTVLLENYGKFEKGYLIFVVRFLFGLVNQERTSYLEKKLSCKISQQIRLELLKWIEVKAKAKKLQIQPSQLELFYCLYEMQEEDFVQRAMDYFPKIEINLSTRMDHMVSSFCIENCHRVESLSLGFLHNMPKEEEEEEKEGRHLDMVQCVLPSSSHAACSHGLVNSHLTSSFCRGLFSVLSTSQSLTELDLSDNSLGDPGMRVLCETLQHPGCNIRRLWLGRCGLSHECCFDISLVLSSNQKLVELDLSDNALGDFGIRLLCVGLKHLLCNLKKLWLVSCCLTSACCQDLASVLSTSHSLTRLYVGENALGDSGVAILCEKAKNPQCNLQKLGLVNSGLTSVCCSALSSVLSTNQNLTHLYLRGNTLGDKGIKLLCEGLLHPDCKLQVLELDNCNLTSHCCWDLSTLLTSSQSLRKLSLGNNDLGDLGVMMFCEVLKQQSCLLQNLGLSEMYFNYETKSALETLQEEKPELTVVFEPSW
Sequence of NACHT, LRR and PYD domains-containing protein 3 (Mus musculus) (Q8R4B8 whole entry, the tested form may be a part): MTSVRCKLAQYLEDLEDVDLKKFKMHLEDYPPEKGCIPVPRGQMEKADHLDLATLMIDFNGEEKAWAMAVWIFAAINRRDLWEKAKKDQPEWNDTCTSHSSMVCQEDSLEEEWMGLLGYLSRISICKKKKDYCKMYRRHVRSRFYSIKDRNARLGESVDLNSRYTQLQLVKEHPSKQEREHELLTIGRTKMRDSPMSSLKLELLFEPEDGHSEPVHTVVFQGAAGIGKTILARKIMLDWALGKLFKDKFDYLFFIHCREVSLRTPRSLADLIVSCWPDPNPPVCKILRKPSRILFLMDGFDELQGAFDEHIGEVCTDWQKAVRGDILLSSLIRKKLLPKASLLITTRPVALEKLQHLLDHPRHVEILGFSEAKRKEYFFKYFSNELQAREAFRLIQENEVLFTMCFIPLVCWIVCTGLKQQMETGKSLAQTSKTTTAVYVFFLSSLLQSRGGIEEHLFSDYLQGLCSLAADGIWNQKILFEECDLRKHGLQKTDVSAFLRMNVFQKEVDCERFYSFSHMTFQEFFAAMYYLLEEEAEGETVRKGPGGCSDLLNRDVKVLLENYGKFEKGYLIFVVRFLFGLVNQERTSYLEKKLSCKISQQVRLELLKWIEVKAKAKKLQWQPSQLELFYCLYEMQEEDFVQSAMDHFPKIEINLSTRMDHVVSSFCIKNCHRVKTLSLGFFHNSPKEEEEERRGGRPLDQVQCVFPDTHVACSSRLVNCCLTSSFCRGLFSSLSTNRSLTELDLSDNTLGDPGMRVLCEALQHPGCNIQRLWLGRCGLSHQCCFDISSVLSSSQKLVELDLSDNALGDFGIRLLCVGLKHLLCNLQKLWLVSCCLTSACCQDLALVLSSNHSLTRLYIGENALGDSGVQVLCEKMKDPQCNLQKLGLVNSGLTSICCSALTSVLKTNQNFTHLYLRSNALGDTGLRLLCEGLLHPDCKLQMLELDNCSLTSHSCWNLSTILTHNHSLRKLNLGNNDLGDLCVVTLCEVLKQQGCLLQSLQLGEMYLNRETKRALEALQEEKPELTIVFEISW

- inhibition [1]: 33.6%
- Drug metabolism (Liver): Metabolite_Detected
- inhibition (Mus musculus): Active
- inhibition [10]: 29%
- inhibition [15]: Active
SMILES: C=C(Cc1ccccc1Cl)C(=O)OCC
- Activity (Rattus norvegicus [2]): Active
- Activity_index (Rattus norvegicus [3]): 3.1
- Activity (Rattus norvegicus [4]): Active
- Stability [5]: > 99.5%
- Activity (Rattus norvegicus [6]): -19%
- Stability [7]: > 99.5%
- Activity (Rattus norvegicus [8]): 3.3 pg/mg
- Activity_index (Rattus norvegicus [9]): 4.7
- Activity (Rattus norvegicus [11]): 2.7 pg/mg
- Drug metabolism [12]: Metabolite not detected
- Activity (Rattus norvegicus [13]): -13%
- CC50 at 72 h [14]: > 100 µM
- Activity (Rattus norvegicus [16]): 6.6 ng/mg
